Experimental data reported in ChEMBL document CHEMBL4689842, “EUbOPEN Chemogenomics Library wave 1” (2021).

Columns and labels:
Format in all cases: toxicity, cell-based
U2OS [1] = test: Multiplex assay against U2OS; settings: human
Method in brief: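 Tubulin, mitochondrial-mass and membrane-permeability phenotypes are per cents of healthy-nucleus cells. Cells were gated by CellPathfinder machine learning into Hoechst high-intensity objects or normal cells, normal cells into healthy, pyknosed or fragmented nuclei, and pyknosed cells into mitotic or apoptotic. Before that, live cells stained at seeding with Hoechst33342, BioTracker Green Microtubule Cytoskeleton Dye, MitoTracker Red and Annexin V Alexa Fluor 680 were imaged on a CQ1 microscope at 37°C and 5% CO2 after compound addition.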

Fibroblast = test: Incucyte cell viability with human fibroblast; settings: 10 µM, compound concentration 10 uM; also: filed as whole numbers so only -1 and 0 and 1 occur
HEK-293T = test: Incucyte cell viability with HEK293T; settings: human, 10 µM, compound concentration 10 uM; also: filed as whole numbers so only -1 and 0 and 1 occur
U2OS [2] = test: Incucyte cell viability with U2OS; settings: human, 10 µM, compound concentration 10 uM; also: filed as whole numbers so only -1 and 0 and 1 occur
[3] = 12 h, 1 µM, compound concentration 1 uM, replicate 1
[4] = 12 h, 1 µM, compound concentration 1 uM, replicate 2
[5] = 12 h, 10 µM, compound concentration 10 uM, replicate 1
[6] = 12 h, 10 µM, compound concentration 10 uM, replicate 2
[7] = 24 h, 1 µM, compound concentration 1 uM, replicate 1
[8] = 24 h, 1 µM, compound concentration 1 uM, replicate 2
[9] = 24 h, 10 µM, compound concentration 10 uM, replicate 1
[10] = 24 h, 10 µM, compound concentration 10 uM, replicate 2
[11] = 48 h, 1 µM, compound concentration 1 uM, replicate 1
[12] = 48 h, 1 µM, compound concentration 1 uM, replicate 2
[13] = 48 h, 10 µM, compound concentration 10 uM, replicate 1
[14] = 48 h, 10 µM, compound concentration 10 uM, replicate 2
[15] = 0 h, replicate number 1, timepoint 0 hours

## CNc1oc(-c2cccc3ccccc23)nc1C#N
U2OS [1]; [3]
  Population Apoptotic (%): 36%
  Population Fragmented Nuclei (%): 22%
  Population Healthy Nuclei (%): 67%
  Population Hoechst High Intensity Objects (%): 16%
  Population Membrane Permeable-Phenotype (%): 10%
  Population Mitochondria Different-Phenotype (%): 9%
  Population Mitotic Cells (%): 63%
  Population Normal (%): 83%
  Population Pyknosed Nuclei (%): 10%
  Population Tubulin-Different-Phenotype (%): 8%
  Total Cell Count: 113
U2OS [1]; [4]
  Population Apoptotic (%): 0%
  Population Fragmented Nuclei (%): 29%
  Population Hoechst High Intensity Objects (%): 15%
  Population Membrane Permeable-Phenotype (%): 3%
  Population Mitochondria Different-Phenotype (%): 11%
  Population Mitotic Cells (%): 100%
  Population Normal (%): 84%
  Population Pyknosed Nuclei (%): 2%
  Population Tubulin-Different-Phenotype (%): 7%
  Total Cell Count: 100
U2OS [1]; [5]
  Population Apoptotic (%): 86%
  Population Fragmented Nuclei (%): 49%
  Population Healthy Nuclei (%): 18%
  Population Hoechst High Intensity Objects (%): 44%
  Population Membrane Permeable-Phenotype (%): 3%
  Population Mitochondria Different-Phenotype (%): 11%
  Population Mitotic Cells (%): 13%
  Population Normal (%): 55%
  Population Pyknosed Nuclei (%): 32%
  Population Tubulin-Different-Phenotype (%): 15%
  Total Cell Count: 259
U2OS [1]; [6]
  Population Apoptotic (%): 80%
  Population Fragmented Nuclei (%): 55%
  Population Healthy Nuclei (%): 16%
  Population Hoechst High Intensity Objects (%): 46%
  Population Membrane Permeable-Phenotype (%): 1%
  Population Mitochondria Different-Phenotype (%): 3%
  Population Mitotic Cells (%): 19%
  Population Normal (%): 53%
  Population Pyknosed Nuclei (%): 28%
  Population Tubulin-Different-Phenotype (%): 24%
  Total Cell Count: 92
U2OS [1]; [7]
  Population Apoptotic (%): 53%
  Population Fragmented Nuclei (%): 18%
  Population Healthy Nuclei (%): 75%
  Population Hoechst High Intensity Objects (%): 17%
  Population Membrane Permeable-Phenotype (%): 2%
  Population Mitochondria Different-Phenotype (%): 3%
  Population Mitotic Cells (%): 46%
  Population Normal (%): 82%
  Population Pyknosed Nuclei (%): 5%
  Population Tubulin-Different-Phenotype (%): 6%
  Total Cell Count: 119
U2OS [1]; [8]
  Population Apoptotic (%): 25%
  Population Fragmented Nuclei (%): 28%
  Population Healthy Nuclei (%): 67%
  Population Hoechst High Intensity Objects (%): 6%
  Population Membrane Permeable-Phenotype (%): 1%
  Population Mitochondria Different-Phenotype (%): 10%
  Population Mitotic Cells (%): 75%
  Population Normal (%): 93%
  Population Pyknosed Nuclei (%): 3%
  Population Tubulin-Different-Phenotype (%): 21%
  Total Cell Count: 113
U2OS [1]; [9]
  Population Apoptotic (%): 86%
  Population Fragmented Nuclei (%): 50%
  Population Healthy Nuclei (%): 17%
  Population Hoechst High Intensity Objects (%): 43%
  Population Membrane Permeable-Phenotype (%): 3%
  Population Mitochondria Different-Phenotype (%): 15%
  Population Mitotic Cells (%): 13%
  Population Normal (%): 56%
  Population Pyknosed Nuclei (%): 32%
  Population Tubulin-Different-Phenotype (%): 14%
  Total Cell Count: 352
U2OS [1]; [10]
  Population Apoptotic (%): 81%
  Population Fragmented Nuclei (%): 57%
  Population Healthy Nuclei (%): 16%
  Population Hoechst High Intensity Objects (%): 44%
  Population Mitochondria Different-Phenotype (%): 3%
  Population Mitotic Cells (%): 18%
  Population Normal (%): 55%
  Population Pyknosed Nuclei (%): 25%
  Population Tubulin-Different-Phenotype (%): 26%
  Total Cell Count: 116
U2OS [1]; [11]
  Population Apoptotic (%): 56%
  Population Fragmented Nuclei (%): 16%
  Population Healthy Nuclei (%): 79%
  Population Hoechst High Intensity Objects (%): 14%
  Population Mitochondria Different-Phenotype (%): 7%
  Population Mitotic Cells (%): 43%
  Population Normal (%): 85%
  Population Pyknosed Nuclei (%): 3%
  Population Tubulin-Different-Phenotype (%): 8%
  Total Cell Count: 243
U2OS [1]; [12]
  Population Apoptotic (%): 0%
  Population Fragmented Nuclei (%): 29%
  Population Healthy Nuclei (%): 68%
  Population Hoechst High Intensity Objects (%): 10%
  Population Membrane Permeable-Phenotype (%): 1%
  Population Mitochondria Different-Phenotype (%): 8%
  Population Mitotic Cells (%): 100%
  Population Normal (%): 89%
  Population Pyknosed Nuclei (%): 2%
  Population Tubulin-Different-Phenotype (%): 19%
  Total Cell Count: 155
U2OS [1]; [13]
  Population Apoptotic (%): 87%
  Population Fragmented Nuclei (%): 53%
  Population Healthy Nuclei (%): 18%
  Population Hoechst High Intensity Objects (%): 43%
  Population Membrane Permeable-Phenotype (%): 3%
  Population Mitochondria Different-Phenotype (%): 12%
  Population Mitotic Cells (%): 12%
  Population Normal (%): 56%
  Population Pyknosed Nuclei (%): 27%
  Population Tubulin-Different-Phenotype (%): 17%
  Total Cell Count: 525
U2OS [1]; [14]
  Population Apoptotic (%): 81%
  Population Fragmented Nuclei (%): 57%
  Population Healthy Nuclei (%): 14%
  Population Mitochondria Different-Phenotype (%): 5%
  Population Mitotic Cells (%): 18%
  Population Tubulin-Different-Phenotype (%): 26%
  Total Cell Count: 168
Fibroblast; [15]
  Growth Rate: 0
Fibroblast; 6 h, replicate number 2, timepoint 6 hours
  Growth Rate: 1
HEK-293T; [15]
  Growth Rate: 0
HEK-293T; 12 h, replicate number 1, timepoint 12 hours
  Growth Rate: 1
HEK-293T; 18 h, replicate number 1, timepoint 18 hours
  Growth Rate: 1
HEK-293T; 24 h, replicate number 1, timepoint 24 hours
  Growth Rate: 1
U2OS [2]; [15]
  Growth Rate: 0
U2OS [2]; 18 h, replicate number 2, timepoint 18 hours
  Growth Rate: 1
U2OS [2]; 24 h, replicate number 2, timepoint 24 hours
  Growth Rate: 1
